Results from ChEMBL document CHEMBL1806495, “Phenylpropenamide derivatives: anti-hepatitis B virus activity of the Z isomer, SAR and the search for novel analogs” (Bioorg Med Chem Lett, 2011).
Activity calls are given as the source filed them. The rule behind the calls is not given here.

What was measured:
Hepatitis B virus [1] = experiment: Antiviral activity against HBV infected in human HepAD38 cells assessed as inhibition of viral DNA synthesis after 3 days; format: functional; settings: HePAD38, 72 h
Procedure, shortened: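 Anti-HBV readout in the Hep AD38 cellular assay: the value is reported as EC90, the compound concentration that inhibits viral DNA synthesis by 90%.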

[2] = Cytotoxicity against human HepAD38 cells; format: cell-based
Procedure, shortened: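 Viability of Hep AD38 cells measured within the same cellular assay. The value is reported as CC90, the drug concentration that reduces cell viability by 90%.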

Hepatitis B virus [3] = experiment: Antiviral activity against HBV infected in human HepAD38 cells assessed as inhibition of viral DNA synthesis up to 100 uM after 3 days; format: functional, organism-based

Row | SMILES | EC90 (Hepatitis B virus [1]) | CC90 [2] | inhibition (Hepatitis B virus [3])
1 | O=C(N/C(C(=O)N1CCCCC1)=C(\Br)c1ccccc1)c1ccc(Cl)cc1 | 0.91 µM | > 10 µM | –
2 | CN1CCN(C(=O)/C(NC(=O)c2ccccc2)=C(/Cl)c2ccccc2)CC1 | > 10 µM | > 10 µM | –
3 | COc1ccccc1/C(Br)=C(/NC(=O)c1ccccc1)C(=O)N1CCOCC1 | 2.78 µM | > 10 µM | –
4 | O=C(C1C(c2ccccc2)CCN1C(=O)c1ccc(Br)cc1)N1CCCCC1 (stereo unspecified) | > 10 µM | > 10 µM | –
5 | O=C(C1C(c2ccccc2)CCN1C(=O)c1ccccc1)N1CCCCC1 (stereo unspecified) | > 10 µM | > 10 µM | –
6 | O=C(N/C(C(=O)N1CCCCC1)=C(/Cl)c1ccccc1)c1ccccc1 | – | – | inactive
7 | O=C(N/C(C(=O)N1CCCCC1)=C(\Cl)c1cccc2c1OCO2)c1ccccc1 | 9.9 µM | > 10 µM | –
8 | CC1CCCN(C(=O)/C(NC(=O)c2ccccc2)=C(/Cl)c2ccccc2)C1 (stereo unspecified) | 6.43 µM | > 10 µM | –
9 | O=C(N/C(C(=O)N1CCCCC1)=C(\Cl)c1cccc2c1OCO2)c1ccc([N+](=O)[O-])cc1 | 4.66 µM | > 10 µM | –
10 | O=C(N/C(C(=O)N1CCCCC1)=C(\Br)c1ccccc1)c1ccccc1 | 5.9 µM | > 10 µM | –
11 | O=C(C1=C(c2ccccc2)CCN1C(=O)c1ccc(Br)cc1)N1CCCCC1 | > 10 µM | > 10 µM | –
12 | COc1ccc(C(=O)N/C(C(=O)N2CCCCC2)=C(\Cl)c2ccccc2)cc1 | > 10 µM | > 10 µM | –
13 | O=C(c1c(-c2ccccc2)ccn1C(=O)c1ccc(Br)cc1)N1CCCCC1 | > 10 µM | > 10 µM | –
14 | COc1ccccc1/C(Cl)=C(/NC(=O)c1ccccc1)C(=O)N1CCCCC1 | 1.71 µM | > 10 µM | –
15 | O=C(N/C(C(=O)N1CCCCC1)=C(\Br)c1cccc2c1OCO2)c1ccc([N+](=O)[O-])cc1 | 1.25 µM | > 10 µM | –
16 | C/C(=C(/NC(=O)c1ccc(Cl)cc1)C(=O)N1CCCCC1)c1ccccc1 | 1.92 µM | > 10 µM | –
17 | O=C(C1=C(c2ccccc2)CCN1C(=O)c1ccccc1)N1CCCCC1 | > 10 µM | > 10 µM | –
18 | O=C(N/C(C(=O)N1CCCC(F)(F)C1)=C(\Cl)c1ccccc1)c1ccccc1 | > 10 µM | > 10 µM | –
19 | C/C(=C(/NC(=O)c1ccc(Br)cc1)C(=O)N1CCCCC1)c1ccccc1 | 3.92 µM | > 10 µM | –
20 | COc1ccccc1C1=C(C(=O)N2CCCCC2)N(C(=O)c2ccccc2)CC1 | > 10 µM | > 10 µM | –
21 | O=C(N/C(C(=O)N1CCOCC1)=C(\Cl)c1ccccc1)c1ccccc1 | > 10 µM | > 10 µM | –
22 | COc1ccccc1/C(Br)=C(/NC(=O)c1ccc([N+](=O)[O-])cc1)C(=O)N1CCCC1 | 0.39 µM | > 10 µM | –
23 | O=C(c1c(-c2ccccc2)ccn1C(=O)c1ccccc1)N1CCCCC1 | > 10 µM | > 10 µM | –
24 | COc1ccccc1/C(Cl)=C(/NC(=O)c1ccccc1)C(=O)N1CCOCC1 | 4.72 µM | > 10 µM | –

Continued, in another order:

Row | EC90 (Hepatitis B virus [1]) | SMILES | CC90 [2] | inhibition (Hepatitis B virus [3])
25 | > 10 µM | O=C(N/C(C(=O)N1CCCCC1)=C(\Cl)c1ccccc1)c1ccc([N+](=O)[O-])cc1[N+](=O)[O-] | > 10 µM | –
26 | 1.8 µM | Cc1ccccc1/C(Cl)=C(/NC(=O)c1ccccc1)C(=O)N1CCCCC1 | > 10 µM | –
27 | > 10 µM | Cc1ccc(/C(Cl)=C(/NC(=O)c2ccccc2)C(=O)N2CCCCC2)cc1 | > 10 µM | –
28 | 0.56 µM | COc1ccccc1/C(Cl)=C(/NC(=O)c1ccc([N+](=O)[O-])cc1)C(=O)N1CCCCC1 | > 10 µM | –
29 | 1.81 µM | O=C(N/C(C(=O)N1CCCCC1)=C(\Cl)c1ccccc1F)c1ccccc1 | > 10 µM | –
30 | > 10 µM | COc1cc([N+](=O)[O-])ccc1C(=O)N/C(C(=O)N1CCCCC1)=C(\Cl)c1ccccc1 | > 10 µM | –
31 | 4.06 µM | O=C(N/C(C(=O)N1CCCCC1)=C(\Cl)c1ccccc1)c1ccc([N+](=O)[O-])cc1Br | > 10 µM | –
32 | 1.69 µM | COc1ccccc1/C(Cl)=C(/NC(=O)c1ccc([N+](=O)[O-])cc1)C(=O)N1CCCC1 | > 10 µM | –
33 | 2.17 µM | O=C(N/C(C(=O)N1CCCCC1)=C(\Cl)c1ccccc1)c1ccc(F)cc1 | > 10 µM | –
34 | 1.67 µM | O=C(N/C(C(=O)N1CCCCC1)=C(\Cl)c1ccccc1)c1ccc([N+](=O)[O-])cc1 | > 10 µM | –
35 | 1.25 µM | O=C(N/C(C(=O)N1CCCCC1)=C(\Cl)c1ccccc1)c1ccc(Cl)cc1 | > 10 µM | –
36 | > 10 µM | O=C(N/C(C(=O)N1CCCCC1)=C(\Cl)c1ccccc1)c1ccc([N+](=O)[O-])cc1C(F)(F)F | > 10 µM | –
37 | 6.04 µM | O=C(N/C(C(=O)N1CCCCC1)=C(\Cl)c1ccccc1)c1ccc(Br)cc1 | > 10 µM | –
38 | > 10 µM | O=C(N/C(C(=O)N1CCCCC1)=C(\Cl)c1ccc(Cl)cc1)c1ccccc1 | > 10 µM | –
39 | > 10 µM | CS(=O)(=O)c1ccc(C(=O)N/C(C(=O)N2CCCCC2)=C(\Cl)c2ccccc2)cc1 | > 10 µM | –
40 | 2.9 µM | Cc1ccc(C(=O)N/C(C(=O)N2CCCCC2)=C(\Cl)c2ccccc2)cc1 | > 10 µM | –
41 | 5.51 µM | O=C(N/C(C(=O)N1CCCCC1)=C(\Cl)c1ccccc1)c1ccccc1 | > 10 µM | –
